From ChEMBL document CHEMBL1135527, “Synthesis and evaluation of 2'-substituted 4-(4'-carboxy- or 4'-carboxymethylbenzylidene)-N-acylpiperidines: highly potent and in vivo active steroid 5alpha-reductase type 2 inhibitors” (J Med Chem, 2002)

How the values were obtained:
[1] = biological target: 3-oxo-5-alpha-steroid 4-dehydrogenase 2 (Homo sapiens, UniProt P31213); test: In vitro inhibitory activity against Steroid 5-alpha-reductase type 2 of human benign prostatic hyperplasia (BPH) tissue
Procedure, shortened: (§1)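 Human BPH prostate 105000g pellet (nuclei, mitochondria, microsomes) prepared in citrate buffer pH 5.5. Incubation of about 125 μg protein for 30 min at 37 °C in 40 mM citrate pH 5.5 with 100 μM NADPH, 0.21 μM [1,2-³H]testosterone and 2% DMSO. Reaction stopped with NaOH, steroids extracted with ether, T/DHT separated by radio-HPLC. Single 10 μM test or IC50; duplicates.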

[2] = biological target: T1, 3-oxo-5-alpha-steroid 4-dehydrogenase 2 (Rattus norvegicus) (UniProt P31214); test: (§2) Inhibition of Steroid 5-alpha-reductase type 2 of rat ventral prostate (RVP); set-up: concentration or dose not given beside the values; details: Prostate gland, concentration not given here
T1 sequence (whole entry): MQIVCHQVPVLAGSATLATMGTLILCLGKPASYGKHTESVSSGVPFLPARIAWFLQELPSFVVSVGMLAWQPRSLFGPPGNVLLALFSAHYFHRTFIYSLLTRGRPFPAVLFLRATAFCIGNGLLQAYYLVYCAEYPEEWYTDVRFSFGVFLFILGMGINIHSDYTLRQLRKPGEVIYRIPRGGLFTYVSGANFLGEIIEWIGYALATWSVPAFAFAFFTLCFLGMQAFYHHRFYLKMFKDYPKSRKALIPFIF
Procedure, shortened: (§3)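 Type 2 source: rat ventral prostate homogenized in citrate buffer pH 5.5, 105000g pellet. About 250 μg protein incubated 30 min at 37 °C in 40 mM citrate pH 5.5 with 200 μM NADPH, 0.21 μM [1,2-³H]testosterone and 2% DMSO. NaOH stop, ether extraction, radio-HPLC of T/DHT. Result given as % inhibition at 10 μM or IC50, run in duplicate.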

[3] = biological target: T2, 3-oxo-5-alpha-steroid 4-dehydrogenase 1 (Rattus norvegicus) (UniProt P24008); test: Inhibition of Steroid 5-alpha-reductase type I of rat ventral prostate (RVP); assay type: tissue-based; set-up: concentration or dose not given beside the values; details: Prostate gland, concentration not given here
T2 sequence (whole entry): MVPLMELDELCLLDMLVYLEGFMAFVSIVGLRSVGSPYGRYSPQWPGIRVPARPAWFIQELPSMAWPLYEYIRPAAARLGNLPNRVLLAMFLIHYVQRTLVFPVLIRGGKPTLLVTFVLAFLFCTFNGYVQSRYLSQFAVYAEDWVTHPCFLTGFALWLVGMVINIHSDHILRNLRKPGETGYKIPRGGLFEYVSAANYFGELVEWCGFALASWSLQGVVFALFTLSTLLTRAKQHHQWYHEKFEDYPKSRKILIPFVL
Procedure, shortened: (§4)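 Rat ventral prostate 105000g pellet made in 20 mM phosphate pH 6.6 with […] and 1 mM DTT at 0–4 °C. About 250 μg protein incubated 30 min at 37 °C in 40 mM phosphate pH 6.6 with 200 μM NADPH, 0.21 μM [1,2-³H]testosterone and 2% DMSO. Ether extraction, radio-HPLC of T and DHT. % inhibition at 10 μM or IC50; duplicates.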

[4] = biological target: T3, 3-oxo-5-alpha-steroid 4-dehydrogenase 1 (Homo sapiens) (UniProt P18405); test: Inhibition of Steroid 5-alpha-reductase type I of human DU 145 prostatic tumor cell line, at 10 uM
T3 sequence (whole entry): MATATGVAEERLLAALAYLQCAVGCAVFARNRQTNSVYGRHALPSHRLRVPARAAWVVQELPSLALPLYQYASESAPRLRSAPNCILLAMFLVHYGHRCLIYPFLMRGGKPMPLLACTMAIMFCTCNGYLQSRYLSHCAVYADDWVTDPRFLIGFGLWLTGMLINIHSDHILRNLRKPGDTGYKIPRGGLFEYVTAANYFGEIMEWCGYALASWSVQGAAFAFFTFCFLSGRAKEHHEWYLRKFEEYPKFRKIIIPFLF
Procedure, shortened: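 Intact DU145 cells (type 1 source) seeded at 180 000/well and left to adhere overnight. Compound added in DMSO to complete medium, then 6 h at 37 °C in 5% CO2 with [³H]androstenedione, 5 nM. Medium extracted twice with ether, steroids separated by radio-HPLC. Product formed expressed as % of triplicate no-inhibitor controls; screened at 10 μM.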

[5] = biological target: T4, 3-oxo-5-alpha-steroid 4-dehydrogenase 2 (Homo sapiens, UniProt P31213); test: Inhibition of Steroid 5-alpha-reductase type 2 from human benign prostatic hyperplasia (BPH) tissue; procedure, shortened: as §1
T4 sequence (P31213 whole entry): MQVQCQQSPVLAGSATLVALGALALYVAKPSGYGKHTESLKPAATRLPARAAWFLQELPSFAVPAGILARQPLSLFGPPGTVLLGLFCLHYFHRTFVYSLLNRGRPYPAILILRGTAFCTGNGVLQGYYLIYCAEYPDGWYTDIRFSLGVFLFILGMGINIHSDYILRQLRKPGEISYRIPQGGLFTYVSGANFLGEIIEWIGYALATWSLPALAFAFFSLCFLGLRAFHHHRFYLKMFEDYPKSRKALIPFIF

[6] = biological target: T5, 3-oxo-5-alpha-steroid 4-dehydrogenase 1 (Rattus norvegicus, UniProt P24008); test: Inhibition of Steroid 5-alpha-reductase type I from rat ventral prostate (RVP); assay type: tissue-based, Prostate gland; procedure, shortened: as §4
T5 sequence (P24008 whole entry): T2 sequence (whole entry)

[7] = biological target: T6, 3-oxo-5-alpha-steroid 4-dehydrogenase 2 (Homo sapiens) (UniProt P31213); test: Percent of inhibition at 10 benign prostatic hyperplasia (BPH) tissue; details: concentration not given here; procedure, shortened: as §1
T6 sequence (whole entry): T4 sequence (P31213 whole entry)

[8] = biological target: T7, 3-oxo-5-alpha-steroid 4-dehydrogenase 2 (Rattus norvegicus, UniProt P31214); test: as §2; assay type: tissue-based, Prostate gland; procedure, shortened: as §3
T7 sequence (P31214 whole entry): T1 sequence (whole entry)

Rattus norvegicus [9] = test: Mean percentage of inhibition of the T-induced hypertrophic response was calculated according to the equation %inhibition = 100 x (Ct-D)/(Ct-Cc) at a dose 1 mg/kg by subcutaneous administration; assay type: functional; details: sc
Procedure, shortened: (§5)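 Male rats castrated at 21 days old by scrotal incision under ether anaesthesia; eight groups of eight. One week later, testosterone propionate 1 mg/kg and test agent or vehicle in oil given once daily for 4 days. Testosterone and test agent were given by separate sc injections, or the test agent was given orally. Test doses 11.3–12.2 mg/kg, 10 times equimolar to finasteride 1 mg/kg.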

Rattus norvegicus [10] = test: In vivo ventral prostate weights in juvenile castrated rats treated with testosterone propionate (11.3 mg/kg) + compound, by subcutaneous administration; assay type: functional, Prostate gland
Rattus norvegicus [11] = test: Mean percentage of inhibition of the T-induced hypertrophic response was calculated according to the equation %inhibition = 100 x (Ct-D)/(Ct-Cc) at a dose 11.8 mg/kg by subcutaneous administration; assay type: functional; details: sc; procedure, shortened: as §5
Rattus norvegicus [12] = test: In vivo ventral prostate weights in juvenile castrated rats treated with testosterone propionate (11.3 mg/kg) compound, by subcutaneous administration; assay type: functional, Prostate gland; procedure, shortened: as §5
[13] = biological target: T5, 3-oxo-5-alpha-steroid 4-dehydrogenase 1; test: In vitro inhibitory activity against Steroid 5-alpha-reductase type I of rat ventral prostate (RVP); assay type: tissue-based, Prostate gland; procedure, shortened: as §4
[14] = biological target: T6, 3-oxo-5-alpha-steroid 4-dehydrogenase 2 (Homo sapiens); test: Percent of inhibition against Steroid 5-alpha-reductase type 2 of human uM; details: concentration not given here; procedure, shortened: as §1

SMILES	inhibition [2] [%]	inhibition [3] [%]	inhibition [4] [%]	IC50 [5] [nM]	IC50 [6] [nM]	IC50 [8] [nM]	other results
O=C(O)c1cccc(C=C2CCN(C(=O)C(C3CCCCC3)C3CCCCC3)CC2)c1	25	35	–	–	–	–	IC50 [1]: 700 nM
O=C(O)c1ccc(OC2CCN(C(=O)C34CC5CC(CC(C5)C3)C4)CC2)cc1	21	18	7	430	–	–	–
O=C(O)Cc1ccc(C=C2CCN(C(=O)C(c3ccccc3)c3ccccc3)CC2)cc1	63	–	–	–	4500	–	IC50 [1]: 75 nM
CC(C)(C)OC(=O)N1CCC(Oc2ccc(C(=O)O)cc2)CC1	12	4	2	–	–	–	inhibition [7]: 7.8%
O=C(O)c1ccc(C=C2CCN(C(=O)CC(c3ccccc3)c3ccccc3)CC2)cc1	–	–	8	1100	1600	880	–
O=C(O)c1ccc(C=C2CCN(C(=O)C(C3CCCCC3)C3CCCCC3)CC2)cc1 [listing 1 of 2 here]	–	51	46	–	–	–	–
O=C(O)c1cccc(C=C2CCN(C(=O)C(c3ccccc3)c3ccccc3)CC2)c1	43	49	6	–	–	–	inhibition [7]: 57%
O=C(O)Cc1ccc(C=C2CCN(C(=O)C(C3CCCCC3)C3CCCCC3)CC2)cc1	56	66	6	6	–	–	–
COc1cc(C(=O)O)ccc1C=C1CCN(C(=O)C(C2CCCCC2)C2CCCCC2)CC1	43	55	5	130	–	–	–
CC(C)(C)NC(=O)C1CC[C@@]2(C)[C@@H]3CC[C@H]4NC(=O)C=C[C@]4(C)[C@H]3CC[C@]12C.CCC(=O)O[C@H]1CC[C@H]2[C@@H]3CCC4=CC(=O)CC[C@]4(C)[C@H]3CC[C@]12C (stereo partly specified)	–	–	–	–	–	–	inhibition in vivo at 1 mg/kg (Rattus norvegicus [9]): 76%; Weight (Rattus norvegicus [10]): 20.5 (mg of prostate) (100g of body weight)-1
O=C(O)c1ccc(OC2CCN(C(=O)C(c3ccccc3)c3ccccc3)CC2)cc1	58	62	–	–	–	–	IC50 [1]: 1300 nM
O=C(O)c1ccc(C=C2CCN(C(=O)N(c3ccccc3)c3ccccc3)CC2)cc1	–	–	22	830	540	690	–
O=C(O)c1ccc(C=C2CCN(C(=O)C34CC5CC(CC(C5)C3)C4)CC2)c(F)c1	–	–	20	210	2700	3500	–
CCC(=O)O[C@H]1CC[C@H]2[C@@H]3CCC4=CC(=O)CC[C@]4(C)[C@H]3CC[C@]12C.O=C(O)c1ccc(C=C2CCN(C(=O)C(C3CCCCC3)C3CCCCC3)CC2)c(F)c1	–	–	–	–	–	–	inhibition in vivo at 11.8 mg/kg (Rattus norvegicus [11]): 47%; Weight (Rattus norvegicus [12]): 28.6 (mg of prostate) (100g of body weight)-1
O=C(O)c1ccc(C=C2CCN(C(=O)C(c3ccccc3)c3ccccc3)CC2)cc1	–	–	26	530	3400	370	–
O=C(O)c1ccc(C=C2CCN(C(=O)C(C3CCCCC3)C3CCCCC3)CC2)c(F)c1 [listing 1 of 2 here]	–	–	–	11	–	3000	IC50 [13]: 1800 nM
O=C(O)c1ccc(C=C2CCN(C(=O)C34CC5CC(CC(C5)C3)C4)CC2)cc1	–	–	44	260	5600	2500	–
O=C(O)Cc1ccc(C=C2CCN(C(=O)C(C3CCCCC3)C3CCCCC3)CC2)c(F)c1 [listing 1 of 2 here]	–	–	4	–	–	–	–
O=C(O)c1ccc(OC2CCN(C(=O)N(c3ccccc3)c3ccccc3)CC2)cc1	50	53	10	–	–	–	inhibition [14]: 68%
O=C(O)c1ccc(C=C2CCN(C(=O)C(c3ccccc3)c3ccccc3)CC2)c(F)c1	–	–	2	410	1100	1100	–
COc1cc(C(=O)O)ccc1C=C1CCN(C(=O)C23CC4CC(CC(C4)C2)C3)CC1	51	52	10	1200	–	–	–
O=C(O)Cc1ccc(C=C2CCN(C(=O)C(C3CCCCC3)C3CCCCC3)CC2)c(F)c1 [listing 2 of 2 here]	–	–	–	7	3200	38	–
O=C(O)c1ccc(C=C2CCN(C(=O)C(C3CCCCC3)C3CCCCC3)CC2)c(F)c1 [listing 2 of 2 here]	–	–	12	–	–	–	–
O=C(O)c1ccc(C=C2CCN(C(=O)C(C3CCCCC3)C3CCCCC3)CC2)cc1 [listing 2 of 2 here]	–	–	–	60	–	80	–
COc1cc(C(=O)O)ccc1C=C1CCN(C(=O)C(c2ccccc2)c2ccccc2)CC1	–	–	8	3500	1900	940	–
